Assay results as given in PMC4317571 (Structure (London, England : 1993), 2015).
Values belong to the molecule of their own block, whether it stands above or below them. Where no end group is shown, it is not given here. Me2 = dimethyl on the lysine side-chain amine

Legend:
p53K382me2 in U2OS cells = test: Immunoblot of immunoprecipitated p53: anti-p53K382me2 reactivity; type: cell-based, human
Procedure, shortened: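 Sub-confluent U2OS cells were grown in DMEM with 10% FBS and left untreated or given doxorubicin for 4 h. TSA (400 nM) was given for 1 h, in combined treatment added 3 h after doxorubicin. Cells were lysed in Tris pH 7.4/NaCl/Triton buffer with inhibitors. p53 was pulled down from 1 mg protein on DO-1 agarose overnight at 4 °C and eluted non-reducing at 70 °C. Blots were probed overnight at 4 °C with anti-K382me2 and a light-chain-specific secondary.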

[1] = test system: p300/CBP at p53 target regions; test: p300 ChIP-seq enrichment at p53 target regions; type: cell-based; details: meta-analysis of public ChIP-seq data, mouse ES cells
GST 53BP1-TTD = test: Biotinylated p53 peptide microarray binding of GST-tagged 53BP1 TTD; details: biotinylated p53 peptides; four replicate array binding experiments
Procedure, shortened: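 Biotinylated p53 C-terminal peptides (residues 366–390) printed on streptavidin-coated glass slides, then probed with GST-tagged 53BP1 TTD. Binding is shown as normalized mean intensity on a 0 (undetectable) to 1 (strong) scale from four replicate array experiments. Agreement between duplicate arrays was assessed by linear regression correlation.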

53BP1 TTD, wild type = 53BP1 TTD, wild type (Homo sapiens, UniProt Q12888); test: NMR binding to 53BP1 TTD; details: 15N-labeled TTD, peptide titrated in
Chain of 53BP1 TTD, wild type (Q12888 1484-1603 limits assumed): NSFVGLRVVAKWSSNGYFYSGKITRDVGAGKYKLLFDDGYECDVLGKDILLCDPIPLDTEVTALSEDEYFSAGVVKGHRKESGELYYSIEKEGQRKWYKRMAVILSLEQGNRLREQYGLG

[2] = test system: anti-p53K382me2 antibodies; test: Dot-blot reactivity of anti-p53K382me2 antibody toward p53 peptides; type: binding, rabbit; details: relative to p53K381acK382me2 peptide, residues 377–386

Molecule: CC(/C=C/C(=O)NO)=C\[C@@H](C)C(=O)c1ccc(N(C)C)cc1 [TSA]
p53K382me2 level under basal conditions (in words) (p53K382me2 in U2OS cells; basal, with TSA 400 nM, 1 h): little p53K382me2 was present

Molecule: COc1cccc2c1C(=O)c1c(O)c3c(c(O)c1C2=O)C[C@@](O)(C(=O)CO)C[C@@H]3O[C@H]1C[C@H](N)[C@H](O)[C@H](C)O1 [doxorubicin]
p53K382me2 level in immunoprecipitated p53 (in words) (p53K382me2 in U2OS cells; doxorubicin 4 h (5 µg/mL in legend, 0.5 µg/mL in method)): increased substantially
p300/CBP at p53 target regions (in words) [1]: enrichment of p300/CBP

Molecule: p53K382me2: p53 peptide dimethylated at K382 (residues 377–386; biotinylated 366–390 for microarray) (SSHLKSKKGQSTSRHKK(Me2)LMFKTEGP; also: biotin label, position not given here)
chemical shift changes in 1H,15N HSQC spectra of TTD (in words) (53BP1 TTD, wild type): most significant changes in the K382me2-binding cage
anti-p53K382me2 antibody reactivity, fold weaker than with p53K381acK382me2 peptide [2]: 16 fold

Next, values leading:

GST-TTD binding in peptide microarray (in words) (GST 53BP1-TTD): more weakly
Molecule: p53K370me2: p53 CTD peptide dimethylated at K370 (SSHLK(Me2)SKKGQSTSRHKKLMFKTEGP; also: biotin label, position not given here)

GST-TTD binding in peptide microarray (in words) (GST 53BP1-TTD): more weakly
Molecule: p53K372me2: p53 CTD peptide dimethylated at K372 (SSHLKSK(Me2)KGQSTSRHKKLMFKTEGP; also: biotin label, position not given here)

GST-TTD binding in peptide microarray (in words) (GST 53BP1-TTD): recognizes
Molecule: p53K382me2K386ac: biotinylated p53 CTD peptide with K382me2 and K386ac (SSHLKSKKGQSTSRHKK(Me2)LMFK(Ac)TEGP; also: biotin label, position not given here)
